Most compounds without a hit are left out; they make up all but 2.6% or so of the library.
HCV core dimer = inhibitors of HCV core protein dimerization, primary screen, biochemical, TR-FRET, high-throughput; TR-FRET GST/Flag-core106 dimerization, 1536-well; inhibition, % at 5 µM; 300,000 tested, 0.33% active;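 active means inhibition above the mean of all tested compounds plus 3 SD, set per screening campaign, cut at about 45% in these data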
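test system = GST/Flag-tagged HCV core106 proteins | probe or stimulus = Eu donor and XL665 acceptor anti-tag antibodies | times = compound-protein-antibody incubation 4 h at 22.5 °C | signal = TR-FRET, excitation 340 nm, emission 617 and 671 nm | measure = percent inhibition of core106 dimerization signal | controls = wells lacking GST-core106 and wells with excess unlabelled core106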
rCAG RNA binder = binders of r(CAG) RNA repeats, primary screen, biochemical, fluorescence. r(CAG) RNA repeat, TO-PRO-1 dye displacement fluorescence. inhibition, % at 3 µM. 370,000 tested, 1.3% active. AID 651821, 2012;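 active means inhibition above the plate cutoff, the mean of all test compounds on that plate plus 3 SD, cut at about 35% in these data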;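 further: 0% = DMSO alone and 100% = 100 µM mitoxantrone as full dye displacement; higher means more dye released from RNA so lower well fluorescence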
NadD inh = inhibitors of S. aureus NadD, primary screen, biochemical, colorimetric, uHTS. Nicotinate-nucleotide adenylyltransferase NadD (Staphylococcus aureus N315). 360,000 tested, 0.78% active. inhibition, % at 20 µM. purified NadD enzyme, colorimetric absorbance read-out. AID 602399, 2012; in the data active means inhibition above about 26%
ABHD5 PLIN5 PPI = ABHD5-PLIN5 interaction inhibitors, primary screen, cell lysate, split luciferase complementation, luminescence | Perilipin-5 (Homo sapiens) + 1-acylglycerol-3-phosphate O-acyltransferase ABHD5 (Homo … | Split G. princeps luciferase complementation, 4 h | inhibition, % at 4 µM | 360,000 tested, 0.78% active | AID 602281, 2012;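 active means inhibition above the mean inhibition across every tested compound plus 3 SD, cut at about 22% in these data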;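 further: 0% = DMSO only wells and the 100% control is not disclosed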
Target sequence (Q00G26 whole entry, looked up): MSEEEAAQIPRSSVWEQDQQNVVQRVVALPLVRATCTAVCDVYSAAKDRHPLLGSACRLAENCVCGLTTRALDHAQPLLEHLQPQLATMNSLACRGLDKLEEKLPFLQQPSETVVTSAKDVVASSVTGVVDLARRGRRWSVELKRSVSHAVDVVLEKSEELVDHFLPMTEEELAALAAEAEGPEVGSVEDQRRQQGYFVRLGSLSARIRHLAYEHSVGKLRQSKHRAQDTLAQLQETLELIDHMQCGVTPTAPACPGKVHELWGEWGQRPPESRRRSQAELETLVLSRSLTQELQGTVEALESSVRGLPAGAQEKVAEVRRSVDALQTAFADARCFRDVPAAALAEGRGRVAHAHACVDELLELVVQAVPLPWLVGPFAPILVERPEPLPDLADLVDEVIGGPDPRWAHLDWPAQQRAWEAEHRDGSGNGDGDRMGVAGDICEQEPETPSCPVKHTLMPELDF
Target sequence (Q8WTS1 whole entry, looked up): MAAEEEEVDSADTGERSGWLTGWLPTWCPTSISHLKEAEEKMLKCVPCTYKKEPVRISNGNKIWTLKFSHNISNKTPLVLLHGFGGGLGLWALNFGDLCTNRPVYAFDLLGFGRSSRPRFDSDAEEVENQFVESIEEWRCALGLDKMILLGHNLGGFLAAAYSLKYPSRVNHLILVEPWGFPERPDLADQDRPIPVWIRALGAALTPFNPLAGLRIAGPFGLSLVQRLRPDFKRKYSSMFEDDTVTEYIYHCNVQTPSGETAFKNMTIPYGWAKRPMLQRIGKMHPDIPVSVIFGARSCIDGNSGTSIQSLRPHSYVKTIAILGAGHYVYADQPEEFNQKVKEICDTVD
NadD conf = inhibitors of S. aureus NadD, confirmation, biochemical, colorimetric, single concentration; shares compounds with NadD inh; purified S. aureus NadD, colorimetric enzyme assay; inhibition, % at 20 µM; 2,000 tested, 13% active; AID 624309, 2012; in the data active means inhibition mostly above about 42%, no sharp cut-off; inactive means mostly below about 42%
Active calls of the source: *; nt = not tested or not shown.

SMILES | HCV core dimer | rCAG RNA binder | NadD inh | ABHD5 PLIN5 PPI | NadD conf
FC(F)(F)c1nnc(-c2ccccc2)nc1Sc1ccc(Cl)cc1 | -1.1 | -1.3 | 32.8* | -2.8 | -2.9
CCOc1ccc(CCN2C(=S)N([C@@H](CC(C)C)CN3CCCC3CN3C(=S)NC[C@@H]3Cc3ccc(O)cc3)C[C@@H]2Cc2ccc(O)cc2)cc1 (some centres not stated) | nt | 14.7 | 37.3* | -5.9 | 43.0
CCOc1ccc2nc(N(CCCN(C)C)C(=O)c3ccc4c(c3)CCCC4)sc2c1 | -3.6 | -2.7 | 0.9 | 12.3 | nt
Cn1ccc2c(-c3ccc(C(N)=O)cc3)cc3c(c21)C1CCC3C1 (configuration not stated) | nt | 8.6 | -9.7 | -1.1 | nt
CC(C)CNc1ncnc2c1ncn2[C@H]1CN(CCc2ccccc2)C[C@@H](CO)O1 | nt | -1.5 | 2.6 | -4.9 | nt
O=C(COc1cccc2ccccc12)N/N=C/c1ccc(Sc2nc3ccccc3s2)o1 | 27.5 | 4.6 | 35.9* | -3.8 | 27.1
CC(C)C(C(=O)O)N1C(=O)/C(=C/c2cccn2C)SC1=S (configuration not stated) | -1.1 | 9.7 | -4.8 | 1.4 | nt
O=C(Nc1ccc(Cl)c(Cl)c1)Nc1nc(-c2ccccc2)cs1 | 8.1 | 23.8 | 18.3 | 0.7 | nt
CC1=NN(c2ccc(C)cc2C)C(=O)C1C(c1ccccc1O)C1C(=O)N(c2ccc(C)cc2C)N=C1C (configuration not stated) | 4.7 | 12.6 | 21.4 | -33.4 | nt
Cc1ccc(-c2csc3ncnc(SCc4ccc(C(=O)O)cc4)c23)cc1 | 37.6 | 34.0 | 31.9* | 7.8 | 43.9
CCOC(=O)C1CCCN(C(=O)c2ccc3sccc3c2)CC1 (configuration not stated) | nt | 0.3 | 2.0 | -0.6 | nt
CCOC(=O)C1=C(C)N=c2s/c(=C\c3ccc(OC(C)=O)cc3)c(=O)n2C1/C=C/c1ccccc1 (configuration not stated) | 32.3 | 4.8 | 29.7 | -4.4 | nt
COC(=O)c1cccc(CN2C(=O)SC(Nc3ccccc3)C2=O)c1 (configuration not stated) | -2.8 | 29.2 | 30.7* | -6.6 | -5.7
Cc1ccc(S(=O)(=O)N2CCOCC2)cc1NC(=O)COC(=O)c1ccc(Cl)s1 | nt | 3.1 | -2.8 | 13.0 | nt
Nn1c(SCC(=O)Nc2ccccc2-c2ccccc2)nnc1-c1cc(-c2ccc(F)cc2)n[nH]1 | nt | 6.8 | nt | nt | nt
O=C(NC(=S)Nc1ccccc1N1CCCC1)c1ccc(-c2cccc([N+](=O)[O-])c2)o1 | 15.4 | 15.1 | 31.9* | -7.2 | 2.9
O=[N+]([O-])c1ccc(O)c(-c2nc(-c3ccccc3)c(-c3cccs3)[nH]2)c1 | 15.0 | 4.6 | 34.4* | -4.6 | 10.1
Cn1c(N)c(C(=O)COC(=O)c2cc(-c3ccccc3)nc3ccccc23)c(=O)n(Cc2ccccc2)c1=O | -31.7 | nt | 29.4* | -11.7 | 4.4
Cc1oc(-c2ccc(F)cc2)cc1-c1nn2c(-c3ccoc3C)nnc2s1 | 90.9* | 36.3* | 53.4* | 29.5* | 15.8
COc1ccc2c(c1)C(=O)N1[C@H]3c4cc(Br)ccc4OC[C@@H]3[C@H](c3ccccc3)[C@]1(C)C(=O)N2 | -1.1 | nt | 30.4* | -1.8 | 24.8
O=C(Nc1ccc(S(=O)(=O)N2CCOCC2)cc1)c1ccc([N+](=O)[O-])cc1Cl | -6.2 | 3.5 | 5.2 | -5.2 | nt
COc1ccc(Cl)cc1N(CC(=O)N/N=C/c1ccc(OC(C)C)cc1)S(=O)(=O)c1ccc(C)c([N+](=O)[O-])c1 | 28.7 | 17.5 | 31.2* | 2.8 | 15.3
CC1=CC(O)(c2ccccn2)P(=O)(c2ccccc2)C=C1C (configuration not stated) | nt | 0.3 | nt | nt | nt
Cc1ccc(S(=O)(=O)c2nnn3c2nc(N2CCN(c4ccccn4)CC2)c2ccccc23)cc1C | 6.0 | 2.1 | 40.2* | 6.5 | 12.0
CCc1c(-c2ccc(OC)cc2)ncn1CCc1ccccc1OC | nt | 0.9 | nt | nt | nt
SMILES | HCV core dimer | rCAG RNA binder | NadD inh | ABHD5 PLIN5 PPI | NadD conf
Cc1ccc(-c2nnc(-c3ccc4c(c3)OCO4)o2)cc1 | 2.8 | -0.4 | -5.9 | -1.8 | nt
O=C(Cc1ccccc1)Nc1ncnc2c1C(c1ccccc1)c1c(ccc3ccccc13)O2 (configuration not stated) | nt | 12.9 | 31.6* | -2.2 | 31.3
Cc1ccc(NC(=O)COc2ccc(/C=C3/SC(=Nc4ccccc4)N(Cc4cccnc4)C3=O)cc2)cc1 | 13.1 | 6.4 | 40.1* | -2.7 | 3.0
CC(=O)c1ccc(-n2c(SCC(=O)c3c[nH]c4ccccc34)nc3ccccc3c2=O)cc1 | 9.8 | 17.5 | 36.8* | 15.8 | 27.1
S=C(Nc1ccc(Oc2ccccc2)cc1)NC1CCCCCC1 | 2.4 | 1.9 | 4.2 | 1.8 | nt
COC(=O)[C@]12C[C@H](CC(=O)N3CCSCC3)C(=O)N(Cc3ccc(Cl)cc3Cl)C1=C[C@H](COCc1ccccc1)O[C@@H]2C | nt | 5.6 | nt | nt | nt
O=C(NC(Cc1c[nH]c2ccccc12)C(=O)N/N=C/c1ccc(Cl)cc1)c1cccs1 (configuration not stated) | 17.1 | 18.1 | 31.2* | -0.9 | 34.6
CCCSC1=N/C(=C\c2ccc3c(c2)OCO3)C(=O)S1 | 0.5 | 14.0 | 39.7* | -10.1 | -2.7
O=C(CSc1nnc(-c2cnccn2)n1-c1ccccc1)c1ccc(F)cc1 | nt | 0.2 | nt | nt | nt
O=C(CNc1cccc2ccccc12)N/N=C/c1ccccn1 | -3.9 | 7.1 | 47.7* | 5.4 | 1.0
CC(=O)c1cccc(-c2ccc3c(=O)[nH]c(Nc4ccccc4)cc3c2)c1 | 22.3 | 29.1 | 35.0* | -20.7 | 23.0
COc1cccc(NC(=O)C2(C)CCN2Cc2ccc(-c3ccccc3)o2)c1 (configuration not stated) | nt | 3.5 | 4.6 | 4.2 | nt
Cc1ccc(C(=O)Nn2c(N)c(S(=O)(=O)c3ccc(C)cc3)c3nc4ccccc4nc32)cc1 | 4.3 | 29.0 | 30.4* | -6.3 | 31.8
C=CCN(CC=C)S(=O)(=O)c1ccc(NC(=S)NC(=O)/C=C/c2cccc3ccccc23)cc1 | 56.4* | 7.1 | 30.6* | -4.4 | 3.6
CCOC(=O)C1=C(C)c2ccccc2N(C(=O)OC)C1(C)C(=O)OCC (configuration not stated) | nt | -1.4 | 43.7* | 30.4* | 69.0*
COC(=O)C[C@@H]1CC[C@@H]2[C@H](COc3ccc(NC(=O)c4ccc5c(c4)OCO5)cc3C(=O)N2C)O1 | nt | 5.6 | nt | nt | nt
O=C(NC(C(=O)N/N=C/c1c2ccccc2cc2ccccc12)c1n[nH]c(=O)c2ccccc12)c1ccccc1 (configuration not stated) | 46.8* | 20.2 | 51.3* | 6.8 | 23.4
COc1cccc(C=C(C#N)C(=O)c2ccccc2)c1 | nt | 5.4 | 31.7* | 11.5 | 17.6
O=c1cc(CN2CCN(S(=O)(=O)c3cccc(Cl)c3)CC2)c2ccc(O)cc2o1 | nt | 23.7 | 35.0* | -0.3 | 41.0
Cc1cc(NS(=O)(=O)c2ccc(NC(=O)Cc3cccs3)cc2)no1 | 1.9 | nt | -0.7 | 9.2 | nt
Cc1nnc(NC(=O)C2CC(=O)N(c3ccc4c(c3)OCCO4)C2)s1 (configuration not stated) | nt | 0.1 | -12.6 | -4.7 | nt

Screening results deposited in PubChem BioAssay by several laboratories.
